Reference: ChEMBL document CHEMBL1148725, “2,2,2-Trichloro-N-({2-[2-(dimethylamino)ethyl]-1,3-dioxo-2,3-dihydro-1H-benzo[de]isoquinolin- 5-yl}carbamoyl)acetamide (UNBS3157), a novel nonhematotoxic naphthalimide derivative with potent antitumor activity” (J Med Chem, 2007)
The source made the active and inactive calls. No cut-off for these calls is given here.

Columns and labels:
Mus musculus [1] = test: Hematotoxicity in B6D2F1 mouse assessed as platelet count at 80 mg/kg, po; format: organism-based; set-up: dose 80 mg/kg, route oral; details: in vivo
Mus musculus [2] = test: Hematotoxicity in B6D2F1 mouse assessed as platelet count at 120 mg/kg, po; format: organism-based; set-up: dose 120 mg/kg, route oral; details: in vivo
LoVo = test: Antiproliferative activity against LoVo cells after 72 hrs by MTT assay; format: functional, cell-based, Homo sapiens; details: Homo sapiens, LoVo, 72 h
Procedure, shortened: (§1)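 Cells cultured with each compound for three days; growth then read by the MTT colorimetric assay and reported as IC50 (µM).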

MCF7 [3] = test: Antiproliferative activity against MCF7 cells after 72 hrs by MTT assay; format: functional, cell-based, Homo sapiens; details: Homo sapiens, MCF7, 72 h; procedure, shortened: as §1
L1210 [4] = test: Antitumor activity in L1210 cells xenografted B6D2F1 mouse at 40 mg/kg, ip relative to control; format: functional; details: route intraperitoneal
Procedure, shortened: (§2)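 Mice grafted with L1210 leukaemia cells on day 0, then dosed i.p. four times weekly on days 1-4 and 8-11. Five mice per group. Outcome is %T/C, the median survival of treated over control. Kruskal-Wallis test followed by Dunn comparisons against control.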

L1210 [5] = test: Antitumor activity in L1210 cells xenografted B6D2F1 mouse at 80 mg/kg, ip relative to control; format: functional; details: route intraperitoneal; procedure, shortened: as §2
L1210 [6] = test: Antitumor activity in L1210 cells xenografted B6D2F1 mouse at 120 mg/kg, ip relative to control; format: functional; details: route intraperitoneal; procedure, shortened: as §2
Mus musculus [7] = test: Hematotoxicity in B6D2F1 mouse assessed as platelet count at 10 mg/kg, iv; format: organism-based; set-up: dose 10 mg/kg, route intravenous; details: in vivo
Mus musculus [8] = test: Hematotoxicity in B6D2F1 mouse assessed as RBC count at 10 mg/kg, iv; format: organism-based; set-up: dose 10 mg/kg; details: in vivo
Mus musculus [9] = test: Hematotoxicity in B6D2F1 mouse assessed as RBC count at 40 mg/kg, iv; format: organism-based; set-up: dose 40 mg/kg, route intravenous; details: in vivo
Mus musculus [10] = test: Hematotoxicity in B6D2F1 mouse assessed as WBC count at 40 mg/kg, iv; format: organism-based; set-up: dose 40 mg/kg, route intravenous; details: in vivo
Mus musculus [11] = test: Hematotoxicity in B6D2F1 mouse assessed as RBC count at 120 mg/kg, po; format: organism-based; set-up: dose 120 mg/kg, route oral; details: in vivo
Mus musculus [12] = test: Hematotoxicity in B6D2F1 mouse assessed as WBC count at 120 mg/kg, po; format: organism-based; set-up: dose 120 mg/kg, route oral; details: in vivo
Mus musculus [13] = test: Hematotoxicity in B6D2F1 mouse assessed as WBC count at 160 mg/kg, po; format: organism-based; set-up: dose 160 mg/kg, route oral; details: in vivo
[14] = biological target: DNA topoisomerase 2-alpha (Homo sapiens) (UniProt P11388); test: Inhibition of human topoisomerase 2-mediated kinetoplast DNA […] at 50 uM
DNA topoisomerase 2-alpha (Homo sapiens), sequence (P11388 whole entry): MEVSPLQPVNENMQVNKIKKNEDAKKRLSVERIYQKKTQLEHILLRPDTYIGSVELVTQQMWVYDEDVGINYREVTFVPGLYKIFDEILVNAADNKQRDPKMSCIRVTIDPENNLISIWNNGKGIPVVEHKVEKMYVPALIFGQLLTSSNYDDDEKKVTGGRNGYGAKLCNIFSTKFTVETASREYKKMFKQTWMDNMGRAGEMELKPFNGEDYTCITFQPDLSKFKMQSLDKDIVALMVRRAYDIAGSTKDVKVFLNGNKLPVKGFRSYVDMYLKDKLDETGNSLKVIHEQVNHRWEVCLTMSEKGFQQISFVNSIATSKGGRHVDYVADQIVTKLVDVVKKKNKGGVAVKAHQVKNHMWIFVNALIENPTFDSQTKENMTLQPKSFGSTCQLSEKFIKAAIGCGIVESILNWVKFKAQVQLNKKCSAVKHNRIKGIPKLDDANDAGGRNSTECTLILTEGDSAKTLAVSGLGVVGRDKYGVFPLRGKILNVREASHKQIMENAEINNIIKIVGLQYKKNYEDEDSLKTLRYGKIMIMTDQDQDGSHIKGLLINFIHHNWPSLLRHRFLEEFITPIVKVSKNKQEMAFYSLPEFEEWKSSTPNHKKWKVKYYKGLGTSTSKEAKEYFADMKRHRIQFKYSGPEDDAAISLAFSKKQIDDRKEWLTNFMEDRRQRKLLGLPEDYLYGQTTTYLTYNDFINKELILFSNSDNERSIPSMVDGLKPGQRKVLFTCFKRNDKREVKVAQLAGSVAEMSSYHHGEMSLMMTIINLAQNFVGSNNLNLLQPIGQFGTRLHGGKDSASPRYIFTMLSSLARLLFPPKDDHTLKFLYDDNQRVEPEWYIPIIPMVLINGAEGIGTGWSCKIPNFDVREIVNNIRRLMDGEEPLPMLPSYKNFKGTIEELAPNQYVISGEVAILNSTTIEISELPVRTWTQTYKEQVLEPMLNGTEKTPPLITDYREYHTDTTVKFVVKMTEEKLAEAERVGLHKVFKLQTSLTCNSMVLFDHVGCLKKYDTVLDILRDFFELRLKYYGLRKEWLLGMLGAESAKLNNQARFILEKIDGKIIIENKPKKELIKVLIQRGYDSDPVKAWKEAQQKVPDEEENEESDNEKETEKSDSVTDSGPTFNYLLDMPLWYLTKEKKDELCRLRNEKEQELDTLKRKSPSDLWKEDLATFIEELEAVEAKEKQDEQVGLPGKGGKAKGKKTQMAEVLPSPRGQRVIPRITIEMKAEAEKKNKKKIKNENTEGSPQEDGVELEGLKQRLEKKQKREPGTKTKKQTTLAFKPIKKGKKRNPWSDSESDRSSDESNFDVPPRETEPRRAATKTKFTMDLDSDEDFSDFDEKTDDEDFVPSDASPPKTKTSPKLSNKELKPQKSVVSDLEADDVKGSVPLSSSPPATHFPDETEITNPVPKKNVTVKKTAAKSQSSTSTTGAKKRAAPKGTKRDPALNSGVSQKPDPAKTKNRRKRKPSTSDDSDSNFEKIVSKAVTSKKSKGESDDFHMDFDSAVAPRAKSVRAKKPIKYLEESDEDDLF
Procedure, shortened: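 Topoisomerase II strand-passage activity by kDNA decatenation; compounds at 50 µM; catenated networks stay in wells, decatenated kDNA enters ethidium bromide-stained agarose gel; no-enzyme and no-drug reactions as controls.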

DU-145 [15] = test: Induction of apoptosis in human DU145 cells at 10 uM after 72 hrs; format: functional
Procedure, shortened: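 Prostate cancer cells exposed for 72 h to 0, 1 or 10 µM. Apoptosis quantified by flow cytometry after Annexin V-FITC staining.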

DU-145 [16] = test: Induction of apoptosis in human DU145 cells assessed as p53 activation; format: functional, cell-based
Procedure, shortened: (§3)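 PC-3 and DU-145 cells treated over 72 h at 1 and 10 µM, compared with untreated cells. p53, PARP cleavage and procaspase-3/-9 activation assessed by immunoblotting.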

MCF7 [17] = test: Induction of apoptosis in human MCF7 cells assessed as p53 activation; format: functional, cell-based
Procedure, shortened: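 MCF-7 cells treated and p53 activation assessed by immunoblotting, with tubulin as loading control. Adriamycin (2.5 µM, 24 h) served as positive control.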

PC-3 [18] = test: Induction of apoptosis in human PC3 cells assessed as procaspase-8 activation; format: functional, cell-based
PC-3 [19] = test: Induction of apoptosis in human PC3 cells assessed as procaspase-9 activation; format: functional, cell-based; procedure, shortened: as §3
DU-145 [20] = test: Induction of apoptosis in human DU145 cells assessed as procaspase-9 activation; format: functional, cell-based; procedure, shortened: as §3
DU-145 [21] = test: Cell cycle arrest in DU145 cells assessed as accumulation at G2 phase at 10 uM after 72 hrs; format: functional, cell-based; details: Homo sapiens
Procedure, shortened: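 PC-3 or DU-145 cells treated for 72 h with 0, 1 or 10 µM. Cell-cycle distribution (G0/G1, S, G2/M) determined by propidium iodide staining.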

DU-145 [22] = test: Induction of senescence in human DU145 cells; format: functional, cell-based
Procedure, shortened: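 SA-β-galactosidase staining of PC-3 and DU-145 prostate cancer cells after 72 h at 10 µM; adriamycin 20 nM as positive control; expressed as percentage of positively stained cells.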

Mus musculus [23] = test: Hematotoxicity in ip dosed B6D2F1 mouse assessed as decrease in WBC count; format: organism-based; details: in vivo
Procedure, shortened: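 Healthy female B6D2F1 mice, 10 per group, were dosed i.p. three times a week for five consecutive weeks (15 doses). Each compound was given at two dose levels chosen relative to its MTD, in DMSO/saline 5:95 v/v. Mice were sacrificed 3 days after the last dose, and platelet, RBC and WBC counts were taken by Coulter counter. Data are mean ± SEM.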

[24] = Antitumor activity against mouse MXT-HI cells xenografted in B6D2F1 mouse at 160 mg/kg, ip relative to control; format: functional; details: route intraperitoneal
Procedure, shortened: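 MXT-HI mammary adenocarcinoma grafted s.c. onto female B6D2F1 mice. Dosing i.p., five injections weekly for three weeks from day 14 post-graft. Nine mice per group. Tumour surface area measured, and survival expressed as %T/C, the ratio of treated to control median survival time.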

Homo sapiens = organism: Homo sapiens; test: Inhibition of human topoisomerase 2 at 50 uM by plasmid linearization assay

CN(C)CCN1C(=O)c2cccc3cc(NC(=O)NC(=O)C(Cl)(Cl)Cl)cc(c23)C1=O
Activity (Mus musculus [1]): 872 10^3 /uL
Activity (Mus musculus [2]): 977 10^3 /uL
IC50 (LoVo): 0.9 µM
IC50 (MCF7 [3]): 1.8 µM
Activity (L1210 [4]): 272%
Activity (L1210 [5]): >300%
Activity (L1210 [6]): 281%
Activity (Mus musculus [7]): 402 10^3 /uL
Activity (Mus musculus [8]): 9.41 10^6 /uL
Activity (Mus musculus [9]): 9.1 10^6 /uL
Activity (Mus musculus [10]): 2.97 10^3 /uL
Activity (Mus musculus [11]): 10.13 10^6 /uL
Activity (Mus musculus [12]): 2.85 10^3 /uL
Activity (Mus musculus [13]): 2.82 10^3 /uL
Activity [14]: Active
Activity (DU-145 [15]): 15%
Activity (DU-145 [16]): inactive
Activity (MCF7 [17]): inactive
Activity (PC-3 [18]): inactive
Activity (PC-3 [19]): inactive
Activity (DU-145 [20]): inactive
Activity (DU-145 [21]): inactive
Activity (DU-145 [22]): Active
Activity (Mus musculus [23]): Non-toxic
Activity [24]: 183%
Activity (Homo sapiens): inactive
